Test results as given in ChEMBL document CHEMBL3870349, “Novel 3-methylindoline inhibitors of EZH2: Design, synthesis and SAR” (Bioorg Med Chem Lett, 2017).
≈ marks a conversion by molar mass, not a printed value.

Tests used:
[1] = target: Histone-lysine N-methyltransferase EZH2 (Homo sapiens, UniProt Q15910); assay: Inhibition of human wild type EZH2 using histone H3 as substrate after 1 hr in presence of 3H-SAM by filter paper detection analysis
In short: (§1)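 Each HMT complex was incubated with 3H-SAM (tritiated S-adenosyl-L-methionine) and histone H3 as substrate. An IC50 curve was generated for each compound.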

[2] = target: T1, Histone-lysine N-methyltransferase EZH1 (Homo sapiens, UniProt Q92800); assay: Inhibition of human EZH1 complex using histone H3 as substrate after 1 hr in presence of 3H-SAM by filter paper detection analysis; in short: as §1
T1 sequence (Q92800 whole entry): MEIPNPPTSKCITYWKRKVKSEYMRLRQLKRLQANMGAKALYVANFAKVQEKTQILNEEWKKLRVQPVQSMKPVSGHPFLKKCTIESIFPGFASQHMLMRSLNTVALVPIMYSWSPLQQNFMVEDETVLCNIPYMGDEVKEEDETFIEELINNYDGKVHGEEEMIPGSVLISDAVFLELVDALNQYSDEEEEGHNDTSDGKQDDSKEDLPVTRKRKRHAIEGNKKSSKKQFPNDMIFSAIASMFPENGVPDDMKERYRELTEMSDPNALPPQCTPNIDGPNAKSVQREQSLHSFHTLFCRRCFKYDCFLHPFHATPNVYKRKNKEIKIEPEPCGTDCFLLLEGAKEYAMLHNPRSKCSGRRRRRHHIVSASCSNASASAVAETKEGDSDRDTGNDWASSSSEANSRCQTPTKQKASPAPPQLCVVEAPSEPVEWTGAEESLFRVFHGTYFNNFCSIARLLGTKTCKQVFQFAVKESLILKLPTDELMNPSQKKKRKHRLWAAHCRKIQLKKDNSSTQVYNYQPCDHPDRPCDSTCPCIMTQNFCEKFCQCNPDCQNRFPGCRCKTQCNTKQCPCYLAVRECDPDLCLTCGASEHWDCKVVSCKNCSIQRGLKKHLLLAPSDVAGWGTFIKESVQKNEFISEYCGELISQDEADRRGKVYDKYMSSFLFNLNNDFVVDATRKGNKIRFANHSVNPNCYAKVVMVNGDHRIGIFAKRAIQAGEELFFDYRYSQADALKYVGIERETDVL

[3] = target: Histone-lysine N-methyltransferase EZH2 (Homo sapiens, UniProt Q15910, Y641F); assay: Inhibition of human EZH2 Y641F mutant using histone H3 as substrate after 1 hr in presence of 3H-SAM by filter paper detection analysis; in short: as §1
[4] = Kinetic solubility of compound in PBS buffer at pH 7.4 after 1 hr by micro-plate nephelometric analysis; type: physicochemical; conditions: read-out: Kinetic_solubility
[5] = Oxidative metabolic stability in human liver microsomes assessed as amount of parent compound remaining at 1 uM after 30 mins by LC-MS/MS; type: ADME; conditions: read-out: Stability
[6] = Oxidative metabolic stability in mouse liver microsomes assessed as amount of parent compound remaining at 1 uM after 30 mins by LC-MS/MS; type: ADME; conditions: read-out: Stability

Sequence of Histone-lysine N-methyltransferase EZH2 (Homo sapiens, UniProt Q15910) (Q15910 whole entry): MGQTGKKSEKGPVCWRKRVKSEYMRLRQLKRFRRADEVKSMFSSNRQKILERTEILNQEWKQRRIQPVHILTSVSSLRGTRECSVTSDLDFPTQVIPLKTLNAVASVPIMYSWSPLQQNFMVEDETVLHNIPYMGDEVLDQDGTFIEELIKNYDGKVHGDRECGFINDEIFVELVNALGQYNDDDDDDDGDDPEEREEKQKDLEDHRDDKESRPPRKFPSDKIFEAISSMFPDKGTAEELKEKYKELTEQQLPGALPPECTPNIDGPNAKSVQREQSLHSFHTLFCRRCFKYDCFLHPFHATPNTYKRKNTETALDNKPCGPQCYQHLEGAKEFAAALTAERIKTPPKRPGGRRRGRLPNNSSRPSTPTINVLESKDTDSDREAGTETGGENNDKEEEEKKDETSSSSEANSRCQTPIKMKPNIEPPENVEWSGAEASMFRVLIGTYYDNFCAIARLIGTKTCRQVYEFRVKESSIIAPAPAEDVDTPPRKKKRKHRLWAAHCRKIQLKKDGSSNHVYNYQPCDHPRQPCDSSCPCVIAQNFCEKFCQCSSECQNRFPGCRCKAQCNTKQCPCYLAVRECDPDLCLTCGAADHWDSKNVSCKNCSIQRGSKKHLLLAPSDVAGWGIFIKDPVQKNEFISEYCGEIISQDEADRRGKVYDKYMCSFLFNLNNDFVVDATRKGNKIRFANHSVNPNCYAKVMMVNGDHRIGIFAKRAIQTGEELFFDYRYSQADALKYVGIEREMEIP
Sequence of Histone-lysine N-methyltransferase EZH2 (Homo sapiens, UniProt Q15910, Y641F) (Q15910 whole entry Y641F): as the sequence (Q15910 whole entry) above, with Y641F counted along it

SMILES	IC50 [1] [nM]	IC50 [2] [nM]	IC50 [3] [nM]	further results
Cc1cc(C)c(CNC(=O)c2cc(-c3ccc(N4CCNCC4)nc3)cc3c2C(C)CN3C(C)C)c(=O)[nH]1 (stereo in doubt; 39e1)	17	1870	622	–
CCN(c1cc(-c2ccc(CN3CCOCC3)cc2)cc(C(=O)NCc2c(C)cc(C)[nH]c2=O)c1C)C1CCOCC1 [TAZEMETOSTAT]	–	–	–	solubility kinetic at 1 h [4]: 28 µM (≈ 16 µg/mL); remaining at 0.5 h, 1 µM [5]: 25%; remaining at 0.5 h, 1 µM [6]: 39%
Cc1cc(C)c(CNC(=O)c2cc(-c3ccc(CN4CCOCC4)cc3)cc3c2C(C)CN3C2CCOCC2)c(=O)[nH]1 (stereo in doubt; 34e1)	29	3340	975	solubility kinetic at 1 h [4]: 75 µM (≈ 42.8 µg/mL); remaining at 0.5 h, 1 µM [5]: 62%; remaining at 0.5 h, 1 µM [6]: 58%
Cc1cc(C)c(CNC(=O)c2cc(-c3cnc(N4CCNCC4)c4ccccc34)cc3c2C(C)CN3C2CCOCC2)c(=O)[nH]1 (stereo in doubt; 36e1)	17	1560	304	–
Cc1cc(C)c(CNC(=O)c2cc(-c3ccc(CN4CCOCC4)cc3)cc3c2C(C)CN3C(C)C)c(=O)[nH]1 (stereo in doubt; 30e2)	4140	–	–	–
Cc1cc(C)c(CNC(=O)c2cc(-c3ccc(N4CCNCC4)nc3)cc3c2C(C)CN3C2CCOCC2)c(=O)[nH]1 (stereo in doubt; 41e2)	2150	–	–	–
Cc1cc(C)c(CNC(=O)c2cc(-c3ccc(N4CCNCC4)nc3)cc3c2C(C)CN3C2CCOCC2)c(=O)[nH]1 (stereo in doubt; 41e1)	11	1980	578	solubility kinetic at 1 h [4]: 75 µM (≈ 41.8 µg/mL); remaining at 0.5 h, 1 µM [5]: 83%; remaining at 0.5 h, 1 µM [6]: 95%
Cc1cc(C)c(CNC(=O)c2cc(-c3cnc(N4CCNCC4)nc3)cc3c2C(C)CN3C2CCOCC2)c(=O)[nH]1 (stereo in doubt; 45e2)	2160	–	–	–
Cc1cc(C)c(CNC(=O)c2cc(-c3ccc(CN4CCOCC4)cc3)cc3c2CCN3C2CCOCC2)c(=O)[nH]1	237	–	–	–
Cc1cc(C)c(CNC(=O)c2cc(-c3ccc(CN4CCOCC4)cc3)cc3c2C(C)CN3C(C)C)c(=O)[nH]1 (stereo in doubt; 30e1)	47	2710	518	–
Cc1cc(C)c(CNC(=O)c2cc(-c3cnc(N4CCNCC4)c4ccccc34)cc3c2C(C)CN3C2CCOCC2)c(=O)[nH]1 (stereo in doubt; 36e2)	540	–	–	–
Cc1cc(C)c(CNC(=O)c2cc(C#N)cc3c2CCN3C(C)C)c(=O)[nH]1	26600	–	–	–
Cc1cc(C)c(CNC(=O)c2cc(-c3ccc(N4CCNCC4)nc3)cc3c2C(C)CN3C(C)C)c(=O)[nH]1 (stereo in doubt; 39e2)	1080	–	–	–
Cc1cc(C)c(CNC(=O)c2cc(-c3cnc(N4CCNCC4)nc3)cc3c2C(C)CN3C2CCOCC2)c(=O)[nH]1 (stereo in doubt; 45e1)	98	–	–	–
Cc1cc(C)c(CNC(=O)c2cc(-c3ccc(CN4CCOCC4)cc3)cc3c2C(C)CN3CC2CC2)c(=O)[nH]1 (stereo in doubt; 31e1)	375	–	–	–
Cc1cc(C)c(CNC(=O)c2cc(-c3ccc(CN4CCOCC4)cc3)cc3c2C(C)CN3C2CCOCC2)c(=O)[nH]1 (stereo in doubt; 34e2)	6980	–	–	–
Cc1cc(C)c(CNC(=O)c2cc(-c3ccc(CN4CCOCC4)cc3)cc3c2C(C)CN3CC2CC2)c(=O)[nH]1 (stereo in doubt; 31e2)	15200	–	–	–

The next lines start with results.

IC50 [1] [nM]	IC50 [2] [nM]	IC50 [3] [nM]	SMILES	further results
> 100000	–	–	Cc1cc(C)c(CNC(=O)c2cc(C#N)cc3c2C(C)CN3C2CCCC2)c(=O)[nH]1 (stereo in doubt; 28e2)	–
88	7750	478	Cc1cc(C)c(CNC(=O)c2cc(C#N)cc3c2C(C)CN3C(C)C)c(=O)[nH]1 (stereo in doubt; 27e1)	–
571	–	–	Cc1cc(C)c(CNC(=O)c2cc(C#N)cc3c2CCN3C2CCCC2)c(=O)[nH]1	–
448	–	–	Cc1cc(C)c(CNC(=O)c2cc(-c3ccc(CN4CCOCC4)cc3)cc3c2C(C)CN3C2CCCC2)c(=O)[nH]1 (stereo in doubt; 33e2)	–
27	4440	185	Cc1cc(C)c(CNC(=O)c2cc(C#N)cc3c2C(C)CN3C2CCCC2)c(=O)[nH]1 (stereo in doubt; 28e1)	–
21	1350	505	Cc1cc(C)c(CNC(=O)c2cc(-c3ccc(N4CCNCC4)nc3)cc3c2C(C)CN3C2CCCC2)c(=O)[nH]1 (stereo in doubt; 40e1)	–
24	2650	902	Cc1cc(C)c(CNC(=O)c2cc(-c3ccc(CN4CCOCC4)cc3)cc3c2C(C)CN3C2CCCC2)c(=O)[nH]1 (stereo in doubt; 33e1)	–
> 100000	–	–	Cc1cc(C)c(CNC(=O)c2cc(C#N)cc3c2C(C)CN3C(C)C)c(=O)[nH]1 (stereo in doubt; 27e2)	–
15700	–	–	Cc1cc(C)c(CNC(=O)c2cc(C#N)cc3c2CCN3C2CCOCC2)c(=O)[nH]1	–
378	–	–	Cc1cc(C)c(CNC(=O)c2cc(-c3ccc(N4CCNCC4)nc3)cc3c2C(C)CN3C2CCCC2)c(=O)[nH]1 (stereo in doubt; 40e2)	–
